Screening results deposited in PubChem by several laboratories.
b-catenin transl: modulators of beta-catenin nuclear translocation, primary screen, imaging, HeLa cells, immunofluorescence, high-content; nuclear translocation activity, % at 5 µM; hit rate 0.3% among 190,000; AID 1665, 2009;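 active means nuclear translocation activity above 50% at 5 µM, with a well cell count of 50 or more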;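 further: per-cell ratio of nuclear to cytoplasmic median beta-catenin stain intensity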
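Test system: human HeLa cells, endogenous beta-catenin. Times: 24 h compound exposure, 37°C. Measured by: beta-catenin immunofluorescence imaging with DAPI.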
APP 5UTR inh: inhibitors of APP translation via 5'UTR reporter, primary screen, APP 5'UTR luciferase, SH-SY5Y cells; SH-SY5Y APP 5'UTR-luciferase reporter, luminescence; inhibition, % at 2 µM; hit rate 0.82% among 190,000;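 active means inhibition above a set limit, derived from the sample mean plus 3 SD, cut at about 45% in these data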
Ba/F3 V617F tox: reduced viability of JAK2V617F-dependent Ba/F3 cells, primary screen, JAK2V617F inhibitor project, cell-based, Ba/F3 EpoR-JAK2V617F, luminescence; ATP luminescence; inhibition, % at 5.6 µM; hit rate 1.1% among 220,000; AID 1446, 2008;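 active means inhibition above the campaign mean plus 3 SD over all tested compounds, cut at about 24% in these data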;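 further: cytokine-independent growth of Ba/F3 cells driven by EpoR plus mutant JAK2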
L major viab: Leishmania major promastigote growth inhibition, primary screen; AID 1063, 2008; inhibition, % at 10 µM; hit rate 9% among 200,000; Leishmania major promastigotes, resazurin fluorescence viability; in the data active means inhibition above about 50%;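 further: promastigotes grown with compound for 44 hours at 28 °C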
BaF3 tox: parental Ba/F3 cell viability inhibition, counter-screen for JAK2V617F inhibitor project, murine pro-B, CellTiter-Glo luminescence. inhibition, % at 5.6 µM. hit rate 1.1% among 220,000. AID 1486, 2009. CellTiter-Glo ATP luminescence;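 active means inhibition above a per-campaign cutoff, the mean inhibition of all tested compounds plus 3 SD, cut at about 27% in these data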
MT stabilizer: microtubule stabilizers in HeLa cells, primary screen, imaging, high-content imaging; % tubulin-high responders, % at 10 µM; HeLa tubulin immunostaining HCS, 24 h; share of cells brighter than vehicle mean+2SD; AID 2205, 2009; hit rate 0.83% among 200,000;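 active means plate Z-score above 3 for both tubulin-high and condensed-nucleus cell shares, with cell loss under 80%, at 10 µM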;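 further: anti alpha tubulin signal scored within the nucleus-defined area of each cell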
Each line names hits and unclear results; the compound was inactive in the other large screens. Hits are enriched below; roughly 9.6% of the tested compounds scored in any of these assays.

CC(C)c1cc(NCC2CCCO2)n2c(nc3ccccc32)c1C#N (configuration not stated)	L major viab 57
CCOC(=O)Cn1nc(C)c(NC(=O)COc2ccc([N+](=O)[O-])c(C)c2)c1C	none
COc1cc(/C=N/NC(=O)c2cn(-c3cccc(C)n3)cn2)ccc1O	L major viab 98
CC(C)(C)CC(C)(C)c1ccc(O)c(CN2CCN(CCC#N)CC2)c1	L major viab 97
O=C(Nc1ccccc1C(=O)Nc1ccc2c(c1)OCO2)c1cccs1	none
COC(=O)C1=C(N)Oc2cc(C)n(CCc3ccccc3)c(=O)c2C1c1cccnc1 (configuration not stated)	L major viab 98
Cc1cc(C)nc(NC(=O)/C=C/c2cccs2)c1	none
CC(NC(=O)C(c1ccccc1)c1ccccc1)C(=O)N1CCCCC1 (configuration not stated)	L major viab 52
O=C(/C=C/c1cccs1)Nc1ccc(Br)cn1	b-catenin transl 165.7, APP 5UTR inh 92.3, Ba/F3 V617F tox 73.6, BaF3 tox 71.3
O=C(N=Nc1c(O)n(Cc2ccccc2)c2ccccc12)c1ccc(O)cc1	L major viab 91
CSc1ccccc1NC(=S)NC1CCCCC1	none
CCc1ccccc1NC1=CC(=O)CC(C)(C)C1	none
COCCCN(CC(=O)Nc1ccc(N2CCOCC2)cc1)S(=O)(=O)c1ccccc1	none
Cc1ccc(-c2cc(C(=O)NCC3CCCO3)no2)cc1 (configuration not stated)	none
CC(C)=CCN1CCN(C/C(Cl)=C/c2ccccc2)CC1CCO (configuration not stated)	none (no result: APP 5UTR inh, L major viab, MT stabilizer)
Cc1cccc(-n2cnc(C(=O)O)c2)n1	none
O=C(CSc1nnc(CNc2ccc(F)cc2)o1)N1c2ccccc2Sc2ccccc21	L major viab 65 (no result: b-catenin transl)
Cc1ccc2c(CN3CCN(CCO)CC3)cc(=O)oc2c1	none
O=C(COC(=O)c1ccccc1NS(=O)(=O)c1ccc(Cl)cc1)NCc1ccccc1	none
CCOC(=O)c1c(NC(=O)C2CCCN(S(=O)(=O)c3ccc(C)cc3)C2)sc2c1CCCC2 (configuration not stated)	none
COC(=O)/C=C(\C)N=Nc1c(O)[nH]c2ccccc12	none (no result: APP 5UTR inh, L major viab, MT stabilizer)
Cc1occc1C(=O)N=Nc1c(O)n(C)c2ccccc12	L major viab 70.7
C=CCNc1nc(NCc2ccccc2)c(C#N)c2c1CN(C)CC2	none
C=CCN1C(=O)S/C(=C/c2ccc(Sc3nc4ccccc4[nH]3)o2)C1=O	none
Cc1c(NC(=O)c2cc3nc(-c4ccc(Br)cc4)cc(C(F)(F)F)n3n2)c(=O)n(-c2ccccc2)n1C	BaF3 tox 94
Clc1ccc(OCCCn2ccnc2)c(Br)c1	L major viab 94.8
Cc1ccc(S(=O)(=O)c2c(C)nn(C(C)(C)C)c2OC(=O)CC(C)C)cc1	none
CC(=O)c1nc(N2C(=O)CC(Cc3ccccc3)C2=O)sc1C (configuration not stated)	none
Cc1nc2c(C#N)c(C)[nH]n2c(=O)c1Cc1ccccc1	L major viab 87
COc1ccc(C(C(=O)NC2CCCCC2)N(C(=O)c2ccccn2)c2cccnc2)cc1 (configuration not stated)	none
c1cc2c3c(cccc3c1)C(N1CCN(C3=Nc4cccc5cccc3c45)CC1)=N2	none (no result: b-catenin transl)
O=C(O)c1ccc(Nc2nc(-c3cc4ccccc4oc3=O)cs2)cc1O	none
COc1cccc(C(=O)N2CCN(C3CCC(c4ccccc4)CC3)CC2)c1 (configuration not stated)	L major viab 89
Cc1ccc(N=Cc2cc(Br)cc(Cl)c2O)cc1	none
COc1ccccc1N1CCN(C2=Nc3cccc4cccc2c34)CC1	L major viab 77
CCC(/C=N/NC(=O)C(=O)N/N=C/C(CC)CC)CC	none
CCC(=O)NC1=C(Cl)C(=O)C(NC(=O)CC)=C(Cl)C1=O	none (no result: APP 5UTR inh, L major viab, MT stabilizer)
S=c1[nH]c(-c2ccc(Cl)cc2)cs1	L major viab 67
CCc1ccc2c(c1)CCCN2C(=O)c1ccccc1C(=O)O	L major viab 99
O=[N+]([O-])c1ccccc1/C=N/Nc1nc(N2CCCC2)nc(N2CCCC2)n1	none
CCOC(=O)C1=C(N)n2c(s/c(=C\c3ccco3)c2=O)=C(C(=O)OCC)C1c1ccco1 (configuration not stated)	b-catenin transl 55, MT stabilizer 47
Cc1c(C2=CCN(S(=O)(=O)c3ccc(Br)cc3)CC2)c2ccccc2n1C	L major viab 64
O=C1CCC(=O)N1OCCCOc1ccc(Br)cc1Cl	none (no result: b-catenin transl)
COc1ccc(C(=O)Nc2ccc(Cl)c(S(=O)(=O)Nc3ccccc3OC)c2)cc1	none
COCCNC(=O)NC1(C(F)(F)F)Oc2ccc(Cl)cc2O1 (configuration not stated)	Ba/F3 V617F tox 46, BaF3 tox 39
NS(=O)(=O)c1ccc(N/N=C/c2ccccc2Br)cc1	none
CCOc1cc(C2C3=C(CCCC3=O)N(C)C3=C2C(=O)CCC3)cc(Cl)c1O	Ba/F3 V617F tox 58, BaF3 tox 58
COC(=O)c1ccc[n+](CC(=O)c2ccc(Br)cc2)c1	L major viab 56.4 (no result: b-catenin transl)
O=C1c2ccccc2-c2onc3ccc(NCCCn4ccnc4)c1c23	L major viab 100
CC1=CC(=O)C=C(C)C1=NOC(=O)c1cccc([N+](=O)[O-])c1	L major viab 84.0 (no result: b-catenin transl)
CCN1CCCC1CNCc1ccccc1OCc1ccc(F)cc1 (configuration not stated)	L major viab 100
N/C(Cc1ccc(Cl)cc1)=N\OC(=O)c1ccc2ccccc2c1	none
CCCCNC(=O)CSc1nc2ccccc2c(=O)n1C1CCCC1	L major viab 94.9
Clc1nc(Cl)nc(-c2cn(-c3ccccc3)c3ccccc23)n1	none (no result: APP 5UTR inh, L major viab, MT stabilizer)
O=C(NCc1nc2ccccc2[nH]1)C1=C[C@H](c2coc3ccccc3c2=O)C[C@H](OCc2ccc(CO)cc2)O1	none (no result: APP 5UTR inh, Ba/F3 V617F tox, L major viab, BaF3 tox, MT stabilizer)
Cn1cnnc1SCc1ccc(C(=O)N=Nc2c(O)n(Cc3ccc(Cl)cc3)c3ccccc23)cc1	L major viab 99 (no result: b-catenin transl)
O=C1COc2ccc(N3C(=O)c4ccccc4C3=O)cc2N1	none
N/C(Cc1ccc(Cl)cc1)=N\OC(=O)c1cccc2ccccc12	L major viab 99
COc1ccccc1N(CC(O)Cn1ccnc1C)S(=O)(=O)c1ccccc1 (configuration not stated)	none
Cc1ccccc1CN(c1ccc(C(=O)Nc2ccccc2C(=O)N2CCCC2)cc1)S(C)(=O)=O	none (no result: b-catenin transl)
C=CCn1c(COc2ccccc2)nnc1SC(C)C(=O)N/N=C/c1cc(Cl)ccc1O (configuration not stated)	L major viab 98 (no result: b-catenin transl)
COc1ccc(CN=C2NC(=O)CC(C(=O)Nc3ccc([N+](=O)[O-])cc3C)S2)cc1 (configuration not stated)	L major viab 86
